The results in this text go back to ChEMBL document CHEMBL4265915, “b-Annulated 1,4-dihydropyridines as Notch inhibitors” (Bioorg Med Chem Lett, 2018).

The target of assay [1] is T1, Neurogenic locus notch homolog protein 1 (Homo sapiens, UniProt P46531). Kind of assay: Inhibition of Notch1 deltaE mutant (unknown origin) expressed in HEK293 cells after 16 hrs by […] luciferase reporter gene assay. The assay is classed as cell-based.
Target sequence in this assay (P46531 19-2555 limits assumed): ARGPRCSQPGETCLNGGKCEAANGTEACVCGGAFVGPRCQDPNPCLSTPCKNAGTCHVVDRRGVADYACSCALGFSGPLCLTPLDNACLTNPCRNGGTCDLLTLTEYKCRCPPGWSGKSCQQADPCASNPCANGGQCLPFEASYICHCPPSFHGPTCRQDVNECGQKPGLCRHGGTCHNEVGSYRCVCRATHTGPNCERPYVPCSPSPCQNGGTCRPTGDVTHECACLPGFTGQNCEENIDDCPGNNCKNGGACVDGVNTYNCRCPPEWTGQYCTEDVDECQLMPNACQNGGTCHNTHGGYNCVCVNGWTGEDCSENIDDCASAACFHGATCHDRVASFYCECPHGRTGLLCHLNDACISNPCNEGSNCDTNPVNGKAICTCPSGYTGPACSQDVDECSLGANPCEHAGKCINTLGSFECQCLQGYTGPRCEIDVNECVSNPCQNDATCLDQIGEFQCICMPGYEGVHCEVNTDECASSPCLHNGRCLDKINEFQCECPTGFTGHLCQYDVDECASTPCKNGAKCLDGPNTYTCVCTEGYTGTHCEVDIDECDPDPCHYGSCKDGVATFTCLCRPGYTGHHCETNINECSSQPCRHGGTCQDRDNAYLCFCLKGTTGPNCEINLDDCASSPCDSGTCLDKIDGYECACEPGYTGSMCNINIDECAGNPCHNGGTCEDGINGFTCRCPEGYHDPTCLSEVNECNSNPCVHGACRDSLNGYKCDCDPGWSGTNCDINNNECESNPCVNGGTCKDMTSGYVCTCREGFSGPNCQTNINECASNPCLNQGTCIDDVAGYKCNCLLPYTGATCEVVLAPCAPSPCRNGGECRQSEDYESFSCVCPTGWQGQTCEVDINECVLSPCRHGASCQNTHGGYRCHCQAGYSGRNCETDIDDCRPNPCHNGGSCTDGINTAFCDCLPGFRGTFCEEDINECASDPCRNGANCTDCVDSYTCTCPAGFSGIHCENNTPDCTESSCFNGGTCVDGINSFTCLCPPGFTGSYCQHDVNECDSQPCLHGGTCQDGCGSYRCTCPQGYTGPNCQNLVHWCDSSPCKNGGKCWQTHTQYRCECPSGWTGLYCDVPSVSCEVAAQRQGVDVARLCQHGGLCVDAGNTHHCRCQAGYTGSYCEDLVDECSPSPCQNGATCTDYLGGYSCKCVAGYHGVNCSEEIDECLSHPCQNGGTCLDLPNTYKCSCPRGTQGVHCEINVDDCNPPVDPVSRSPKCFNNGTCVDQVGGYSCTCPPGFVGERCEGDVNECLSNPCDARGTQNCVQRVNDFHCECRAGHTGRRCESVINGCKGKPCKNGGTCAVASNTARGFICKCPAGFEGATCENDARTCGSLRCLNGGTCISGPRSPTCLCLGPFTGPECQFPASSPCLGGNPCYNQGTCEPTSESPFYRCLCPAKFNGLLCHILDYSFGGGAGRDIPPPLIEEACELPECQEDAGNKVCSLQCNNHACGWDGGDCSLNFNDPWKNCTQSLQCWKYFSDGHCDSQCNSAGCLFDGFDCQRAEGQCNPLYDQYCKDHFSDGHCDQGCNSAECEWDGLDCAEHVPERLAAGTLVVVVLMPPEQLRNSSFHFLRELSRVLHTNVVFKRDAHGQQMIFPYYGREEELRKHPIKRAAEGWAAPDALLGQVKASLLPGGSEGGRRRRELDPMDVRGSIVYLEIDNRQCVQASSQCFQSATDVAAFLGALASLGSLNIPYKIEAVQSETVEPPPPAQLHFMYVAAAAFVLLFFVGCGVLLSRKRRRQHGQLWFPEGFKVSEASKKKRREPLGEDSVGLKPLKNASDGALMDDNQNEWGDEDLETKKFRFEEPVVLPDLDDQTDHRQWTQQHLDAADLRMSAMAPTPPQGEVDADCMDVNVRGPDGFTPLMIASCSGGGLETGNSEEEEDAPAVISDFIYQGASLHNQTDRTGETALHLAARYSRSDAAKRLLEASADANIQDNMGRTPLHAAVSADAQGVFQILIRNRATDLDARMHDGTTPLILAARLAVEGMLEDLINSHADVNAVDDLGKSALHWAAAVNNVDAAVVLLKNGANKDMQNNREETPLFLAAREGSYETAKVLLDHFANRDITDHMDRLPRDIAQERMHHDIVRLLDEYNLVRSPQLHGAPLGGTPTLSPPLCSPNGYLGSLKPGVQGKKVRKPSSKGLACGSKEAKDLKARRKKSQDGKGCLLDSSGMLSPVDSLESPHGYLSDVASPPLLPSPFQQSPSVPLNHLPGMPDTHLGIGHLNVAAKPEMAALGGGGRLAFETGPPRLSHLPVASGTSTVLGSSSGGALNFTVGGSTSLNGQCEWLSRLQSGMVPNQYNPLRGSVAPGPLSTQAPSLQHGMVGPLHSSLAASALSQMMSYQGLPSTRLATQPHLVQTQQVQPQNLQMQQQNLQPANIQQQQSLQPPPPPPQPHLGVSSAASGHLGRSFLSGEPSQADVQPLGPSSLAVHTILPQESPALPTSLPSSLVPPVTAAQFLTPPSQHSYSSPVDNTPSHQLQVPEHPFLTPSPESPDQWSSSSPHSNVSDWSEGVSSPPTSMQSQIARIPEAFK
Assay [2] has as its system HCT-116. In words: Antiproliferative activity against human HCT116 cells after 72 hrs by SYBR green dye based fluorescence assay. It is filed as functional, cell-based. Conditions: for IC50: HCT-116, 72 h. The method, boiled down:
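HCT-116 colon cancer cells were incubated for 72 h with a concentration series of test agent, with a vehicle-treated control. Proliferation was measured, and the IC50 was derived from the dose-response curve.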

Assay [3] deals with HCT-116. In words: Potency index, ratio of DAPM IC50 to compound IC50 for antiproliferative activity against human HCT116 cells. It is filed as functional.
Assay [4] addresses T1, Neurogenic locus notch homolog protein 1. Kind of assay: Potency index, ratio of FLI-06 IC50 to compound IC50 for inhibition of Notch1 deltaE mutant (unknown origin).
Target sequence in this assay (P46531 whole entry): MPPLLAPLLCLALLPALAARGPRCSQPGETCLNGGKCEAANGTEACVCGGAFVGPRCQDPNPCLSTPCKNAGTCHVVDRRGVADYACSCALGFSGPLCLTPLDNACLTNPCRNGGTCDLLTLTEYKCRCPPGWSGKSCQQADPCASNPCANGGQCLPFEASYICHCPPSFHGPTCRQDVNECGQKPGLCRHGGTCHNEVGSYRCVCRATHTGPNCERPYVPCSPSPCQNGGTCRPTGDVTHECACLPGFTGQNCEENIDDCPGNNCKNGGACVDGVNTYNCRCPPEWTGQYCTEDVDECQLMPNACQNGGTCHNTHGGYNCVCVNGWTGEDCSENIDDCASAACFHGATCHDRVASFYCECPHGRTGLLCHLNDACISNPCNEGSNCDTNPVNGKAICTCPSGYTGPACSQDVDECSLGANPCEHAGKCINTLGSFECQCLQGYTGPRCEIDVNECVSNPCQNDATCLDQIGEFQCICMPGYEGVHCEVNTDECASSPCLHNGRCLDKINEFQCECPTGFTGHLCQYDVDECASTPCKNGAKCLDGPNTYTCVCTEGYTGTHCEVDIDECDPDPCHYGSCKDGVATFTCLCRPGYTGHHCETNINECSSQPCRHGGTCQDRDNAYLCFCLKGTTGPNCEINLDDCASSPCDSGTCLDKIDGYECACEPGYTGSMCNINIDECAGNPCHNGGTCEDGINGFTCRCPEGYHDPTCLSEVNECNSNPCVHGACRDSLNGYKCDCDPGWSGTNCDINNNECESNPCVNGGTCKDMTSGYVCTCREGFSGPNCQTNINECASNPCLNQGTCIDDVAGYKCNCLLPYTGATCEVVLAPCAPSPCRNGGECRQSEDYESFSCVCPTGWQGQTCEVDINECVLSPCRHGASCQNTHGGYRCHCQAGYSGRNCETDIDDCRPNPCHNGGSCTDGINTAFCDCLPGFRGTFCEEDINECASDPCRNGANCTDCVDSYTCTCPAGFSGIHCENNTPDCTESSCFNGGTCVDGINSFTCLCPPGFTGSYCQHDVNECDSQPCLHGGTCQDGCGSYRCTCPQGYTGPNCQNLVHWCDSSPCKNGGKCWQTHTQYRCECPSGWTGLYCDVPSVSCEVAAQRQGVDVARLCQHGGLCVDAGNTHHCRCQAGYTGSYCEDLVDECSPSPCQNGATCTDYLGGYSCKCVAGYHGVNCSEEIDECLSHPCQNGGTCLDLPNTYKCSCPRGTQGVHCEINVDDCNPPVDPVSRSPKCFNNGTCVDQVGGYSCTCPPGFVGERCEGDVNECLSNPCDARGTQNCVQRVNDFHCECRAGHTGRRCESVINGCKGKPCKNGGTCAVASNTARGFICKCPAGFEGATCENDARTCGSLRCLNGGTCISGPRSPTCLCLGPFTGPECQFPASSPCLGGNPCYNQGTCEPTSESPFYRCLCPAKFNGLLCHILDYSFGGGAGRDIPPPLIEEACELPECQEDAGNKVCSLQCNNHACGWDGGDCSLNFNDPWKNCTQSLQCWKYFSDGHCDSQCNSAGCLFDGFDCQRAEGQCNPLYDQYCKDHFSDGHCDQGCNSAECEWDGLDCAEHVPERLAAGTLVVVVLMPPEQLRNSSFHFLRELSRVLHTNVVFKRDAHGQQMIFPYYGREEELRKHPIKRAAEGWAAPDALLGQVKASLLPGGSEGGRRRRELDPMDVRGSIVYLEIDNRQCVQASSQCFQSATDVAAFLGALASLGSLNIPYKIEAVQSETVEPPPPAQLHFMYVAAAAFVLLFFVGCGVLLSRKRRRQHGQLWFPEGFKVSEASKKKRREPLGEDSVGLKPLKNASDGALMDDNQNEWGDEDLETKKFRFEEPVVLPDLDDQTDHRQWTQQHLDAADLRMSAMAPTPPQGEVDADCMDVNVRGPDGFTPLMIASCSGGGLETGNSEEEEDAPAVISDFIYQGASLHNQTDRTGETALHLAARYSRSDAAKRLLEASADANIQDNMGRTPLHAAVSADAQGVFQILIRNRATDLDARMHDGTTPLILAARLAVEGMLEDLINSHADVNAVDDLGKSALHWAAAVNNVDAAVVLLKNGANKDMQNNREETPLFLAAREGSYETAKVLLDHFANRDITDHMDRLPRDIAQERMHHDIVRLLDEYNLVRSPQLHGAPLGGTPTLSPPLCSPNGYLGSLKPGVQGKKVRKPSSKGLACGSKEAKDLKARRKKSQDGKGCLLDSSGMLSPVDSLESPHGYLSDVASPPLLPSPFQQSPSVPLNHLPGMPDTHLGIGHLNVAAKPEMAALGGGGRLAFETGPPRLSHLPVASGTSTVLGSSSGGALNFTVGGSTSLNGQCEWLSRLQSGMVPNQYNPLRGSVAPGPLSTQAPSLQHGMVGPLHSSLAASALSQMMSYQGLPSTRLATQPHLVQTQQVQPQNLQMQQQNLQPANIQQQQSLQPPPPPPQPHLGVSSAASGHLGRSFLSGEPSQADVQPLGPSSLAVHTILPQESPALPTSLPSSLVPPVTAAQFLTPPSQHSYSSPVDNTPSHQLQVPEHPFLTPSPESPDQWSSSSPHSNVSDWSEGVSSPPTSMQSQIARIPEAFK

Structures are written as SMILES.

As for `CC1=C(C(=O)OCC2CCN(C(=O)OC(C)(C)C)CC2)C(c2ccc3ccccc3n2)C2=C(CC(C)(C)CC2=O)N1` (configuration not stated), in assay [1], the IC50 was determined as 330 nM.
Same read-out and setting: under `CC1=C(C(=O)OCC2CCN(C(=O)OC(C)(C)C)CC2)C(c2ccc3c(c2)OCCO3)C2=C(CC(C)(C)CC2=O)N1` (configuration not stated) stands 1520 nM.
On the same count and under the same terms, under `CC1=C(C(=O)OCC2CCN(C(=O)OC(C)(C)C)CC2)[C@@H](c2cccc(Br)c2)C2=C(CC(C)(C)CC2=O)N1` stands 2590 nM.
In turn, `CC1=C(C(=O)OC23CC4CC(CC(C4)C2)C3)C(c2cccc(Br)c2)C2=C(CC(C)(C)CC2=O)N1` (configuration not stated) registered an IC50 in assay [1] above 10000 nM.
Still for that read-out and setting: under `CC1=C(C(=O)OCC2CCN(C(=O)OC(C)(C)C)CC2)C(c2cccc(C#N)c2)C2=C(CC(C)(C)CC2=O)N1` (configuration not stated) stands 220 nM.
`COC(=O)[C@@H](NC(=O)[C@H](C)NC(=O)Cc1cc(F)cc(F)c1)c1ccccc1`: in the assay with HCT-116 [2], the Activity entry is “Dose-dependent effect” and the 50% inhibitory concentration (IC50) was 12000 nM.
`CC1=C(C(=O)OCC2CCN(C(=O)OC(C)(C)C)CC2)C(c2ccc(-c3ccccc3)cc2)C2=C(CC(C)(C)CC2=O)N1` (configuration not stated) yielded an IC50 in assay [1] above 10000 nM.
On the same count and under the same terms, then `CC1=C(C(=O)OC2CCCCC2)C(c2cccc(Br)c2)C2=C(CC(C)(C)CC2=O)N1` (configuration not stated), with 4150 nM; and `CC1=C(C(=O)OCC2CCN(C(=O)OC(C)(C)C)CC2)C(c2cccc([N+](=O)[O-])c2)C2=C(CC(C)(C)CC2=O)N1` (configuration not stated), with above 10000 nM; and `CC1=C(C(=O)OCc2cnccn2)C(c2cccc(Br)c2)C2=C(CC(C)(C)CC2=O)N1` (configuration not stated), with 860 nM.
Same read-out and setting: under `CC1=C(C(=O)OCC2CCN(C(=O)OC(C)(C)C)CC2)C(c2ccc(Br)cc2F)C2=C(CC(C)(C)CC2=O)N1` (configuration not stated) stands above 10000 nM; under `CC1=C(C(=O)OC2CCCCC2)C(c2cccc(C(F)(F)F)c2)C2=C(CC(C)(C)CC2=O)N1` (configuration not stated), 14700 nM; under `CC1=C(C(=O)OCCC2CCN(C(=O)OC(C)(C)C)CC2)C(c2cccc(Br)c2)C2=C(CC(C)(C)CC2=O)N1` (configuration not stated), 2950 nM.
For `CC1=C(C(=O)OCC2CCN(C(=O)OC(C)(C)C)CC2)[C@H](c2cccc(Br)c2)C2=C(CC(C)(C)CC2=O)N1`, the “Ratio IC50” value amounted to 55 in the assay with HCT-116 [3] and 20 in assay [4]. In addition, the IC50 in assay [1] was 130 nM; with HCT-116 [2], 220 nM. Moreover, in the assay with HCT-116 [2], the Activity result is “Dose-dependent effect”.
With `CC1=C(C(=O)OC2CCN(C(=O)OC(C)(C)C)CC2)C(c2cccc(Br)c2)C2=C(CC(C)(C)CC2=O)N1` (configuration not stated), the IC50 in assay [1] is above 10000 nM.
Same read-out and setting: then `CC1=C(C(=O)OCC2CCN(C(=O)OC(C)(C)C)CC2)C(c2cc(Cl)cc(Cl)c2)C2=C(CC(C)(C)CC2=O)N1` (configuration not stated), with 640 nM; and `CC1=C(C(=O)OCC2CCN(C(=O)OC(C)(C)C)CC2)C(c2cccc(-c3ccc4[nH]ccc4c3)c2)C2=C(CC(C)(C)CC2=O)N1` (configuration not stated), with 770 nM.
The same measure, in the same setting: then `CC1=C(C(=O)O[C@H](CC#N)c2ccccc2)C(c2cccc(Br)c2)C2=C(CC(C)(C)CC2=O)N1` (some centres not stated), with above 10000 nM.
For `CC1=C(C(=O)OC2CCCCC2)C(c2ccc([N+](=O)[O-])cc2)C2=C(CC(C)(C)CC2=O)N1` (configuration not stated), the IC50 in assay [1] stood at 2510 nM; in the assay with HCT-116 [2], 1800 nM. In addition, the Activity result in the assay with HCT-116 [2] is “Dose-dependent effect”.
Regarding `CC1=C(C(=O)OCC2CCN(C(=O)OC(C)(C)C)CC2)C(c2cccc(Br)c2)C2=C(CC(C)(C)CC2=O)N1` (configuration not stated), the midpoint of inhibition in assay [1], the IC50, lay at 360 nM.
In assay [1], `CC1=C(C(=O)OCC2CCN(C(=O)OC(C)(C)C)CC2)C(c2cccc(C(C)C)c2)C2=C(CC(C)(C)CC2=O)N1` (configuration not stated) registered a half-maximal inhibitory concentration (IC50) of 3320 nM.
On the same count and under the same terms, then `CC1=C(C(=O)OC2CCCCC2)C(c2ccc3c(c2)OCCO3)C2=C(CC(C)(C)CC2=O)N1` (configuration not stated), with 12300 nM; and `CC1=C(C(=O)OCC2CCN(C(=O)OC(C)(C)C)CC2)C(c2cccc(C(F)(F)F)c2)C2=C(CC(C)(C)CC2=O)N1` (configuration not stated), with 760 nM.
On the same count and under the same terms, then `CC1=C(C(=O)OCc2ccc(C(C)(C)C)cc2)C(c2cccc(Br)c2)C2=C(CC(C)(C)CC2=O)N1` (configuration not stated), with 4270 nM; and `CC1=C(C(=O)OC2CCCCC2)C(c2cccc(C#N)c2)C2=C(CC(C)(C)CC2=O)N1` (configuration not stated), with 43200 nM.
